The source made the active and inactive calls. No cut-off for these calls is given here.
Assays:
Rattus norvegicus [1] = species: Rattus norvegicus; assay: Selectivity ratio of Ki for DAT in rat striatum to Ki for SERT in rat cerebral cortex; assay type: tissue-based
Method in brief: (§1)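 Ratio of Ki values from [3H]substrate uptake inhibition: [3H]dopamine for DAT in rat striatum, and [3H]serotonin for SERT or [3H]norepinephrine for NET in rat cerebral cortex. Each Ki came from an IC50 fitted over at least five triplicate concentrations, converted by Cheng-Prusoff.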

Rattus norvegicus [2] = species: Rattus norvegicus; assay: Selectivity ratio of Ki for DAT in rat striatum to Ki for NET in rat cerebral cortex; assay type: tissue-based; method in brief: as §1
[3] = biological target: Sodium-dependent serotonin transporter (Rattus norvegicus, UniProt P31652); assay: Inhibition of SERT in rat cerebral cortex assessed as [3H]serotonin accumulation; assay type: tissue-based
Sequence of Sodium-dependent serotonin transporter (P31652 whole entry): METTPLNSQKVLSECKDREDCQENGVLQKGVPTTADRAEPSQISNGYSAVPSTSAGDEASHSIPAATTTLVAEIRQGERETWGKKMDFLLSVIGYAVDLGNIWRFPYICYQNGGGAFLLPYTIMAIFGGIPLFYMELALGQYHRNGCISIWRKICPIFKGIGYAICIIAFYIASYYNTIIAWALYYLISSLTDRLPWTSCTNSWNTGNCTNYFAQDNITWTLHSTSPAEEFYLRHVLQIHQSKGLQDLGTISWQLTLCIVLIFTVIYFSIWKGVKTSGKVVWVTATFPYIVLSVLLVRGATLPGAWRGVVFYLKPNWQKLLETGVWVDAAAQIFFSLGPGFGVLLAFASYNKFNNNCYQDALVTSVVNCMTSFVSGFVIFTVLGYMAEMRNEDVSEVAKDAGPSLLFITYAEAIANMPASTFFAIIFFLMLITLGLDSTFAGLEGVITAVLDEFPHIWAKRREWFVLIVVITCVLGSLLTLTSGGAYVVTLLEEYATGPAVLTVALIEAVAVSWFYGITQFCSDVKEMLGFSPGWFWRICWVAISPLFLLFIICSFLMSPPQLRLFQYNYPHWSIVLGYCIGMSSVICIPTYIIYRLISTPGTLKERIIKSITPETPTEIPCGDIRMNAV
Method in brief: (§2)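 Uptake of [3H]dopamine (DAT, rat striatum) or [3H]serotonin (SERT, rat cerebral cortex) was measured with at least five triplicate concentrations spaced around the IC50. IC50 came from nonlinear curve fitting and was converted to Ki by Cheng-Prusoff. Values are mean ± SEM of 3–8 independent experiments.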

[4] = biological target: Sodium-dependent dopamine transporter (Rattus norvegicus, UniProt P23977); assay: Inhibition of DAT in rat striatum assessed as [3H]dopamine accumulation; assay type: tissue-based; method in brief: as §2
Sequence of Sodium-dependent dopamine transporter (P23977 whole entry): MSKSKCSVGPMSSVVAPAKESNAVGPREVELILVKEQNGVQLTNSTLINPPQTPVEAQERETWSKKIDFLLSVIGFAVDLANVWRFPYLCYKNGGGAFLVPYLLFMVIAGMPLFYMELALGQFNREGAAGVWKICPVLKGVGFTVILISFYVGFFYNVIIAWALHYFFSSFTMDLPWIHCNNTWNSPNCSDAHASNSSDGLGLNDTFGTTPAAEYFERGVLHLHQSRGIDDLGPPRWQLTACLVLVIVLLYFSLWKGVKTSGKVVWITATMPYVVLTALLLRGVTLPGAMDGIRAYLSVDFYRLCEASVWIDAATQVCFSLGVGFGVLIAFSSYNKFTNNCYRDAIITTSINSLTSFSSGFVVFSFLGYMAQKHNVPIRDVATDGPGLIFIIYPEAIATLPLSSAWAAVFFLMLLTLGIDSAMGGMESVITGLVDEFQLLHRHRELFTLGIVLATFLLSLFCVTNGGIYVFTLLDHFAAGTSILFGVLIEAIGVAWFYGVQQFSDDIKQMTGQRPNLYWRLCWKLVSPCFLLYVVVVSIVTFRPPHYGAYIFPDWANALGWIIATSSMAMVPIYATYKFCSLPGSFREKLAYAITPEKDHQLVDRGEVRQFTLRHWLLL

Rattus norvegicus [5] = species: Rattus norvegicus; assay: Selectivity ratio of Ki for SERT in rat cerebral cortex to Ki for NET in rat cerebral cortex; assay type: tissue-based; method in brief: as §1
[6] = Inhibition of NET in rat cerebral cortex assessed as [3H]norepinephrine accumulation; assay type: tissue-based
Method in brief: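 Rat cerebral cortex tissue; uptake of [3H]norepinephrine via NET measured. At least five concentrations per compound, each in triplicate, spaced evenly around the IC50. IC50 obtained by nonlinear curve fitting, then converted to Ki by Cheng-Prusoff. Values are mean ± SEM of three to eight independent experiments.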

Rattus norvegicus [7] = assay: Antidepressant activity in […] Sprague-Dawley rat assessed as reduction of immobility time at 10 mg/kg, ip administered 1 hr before test by forced swimming test; assay type: functional, organism-based; parameters: dose 10 mg/kg
Method in brief: (§3)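 Male Sprague-Dawley rats (200–225 g), drug-naive and used once. Forced swim test: 15 min pretest swim in a water-filled glass cylinder (depth 22 cm, 24–25 °C). Drug or vehicle (10% β-hydroxypropyl cyclodextrin) was given i.p. 15 min after the pretest and again before the 5 min test swim 24 h later. Immobility was scored from video by a blinded rater.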

Rattus norvegicus [8] = assay: Antidepressant activity in […] Sprague-Dawley rat assessed as reduction of immobility time at 15 mg/kg, ip administered 30 mins before test by forced swimming test; assay type: functional, organism-based; parameters: dose 15 mg/kg; method in brief: as §3

Row | Compound | Ratio Ki (Rattus norvegicus [1]) | Ratio Ki (Rattus norvegicus [2]) | Ki [3] | Ki [4] | Ratio Ki (Rattus norvegicus [5]) | Ki [6] | Activity (Rattus norvegicus [7]) | Activity (Rattus norvegicus [8])
1 | O[C@@H](CN[C@H]1CC[C@@H](C(c2ccccc2)c2ccccc2)OC1)c1ccc(F)cc1 | 0.06 | 0.13 | 1.14 µM | 0.0718 µM | 2.09 | 0.546 µM | – | –
2 | Oc1ccc(CN[C@H]2CC[C@@H](C(c3ccccc3)c3ccccc3)OC2)cc1 | – | – | 0.0291 µM | 0.042 µM | – | – | – | –
3 | c1ccc(C(c2ccccc2)[C@@H]2CC[C@H](NCc3ccco3)CO2)cc1 | 0.96 | 1.84 | 0.115 µM | 0.11 µM | 1.92 | 0.0598 µM | – | –
4 | c1ccc(C(c2ccccc2)[C@@H]2CC[C@H](NCc3ccccn3)CO2)cc1 | 0.43 | 0.41 | 0.483 µM | 0.209 µM | 0.96 | – | – | –
5 | O[C@H](CN[C@H]1CC[C@@H](C(c2ccccc2)c2ccccc2)OC1)c1ccc(F)cc1 | 0.13 | 0.48 | 0.825 µM | 0.106 µM | 3.72 | 0.222 µM | – | –
6 | COc1cccc([C@H](O)CN[C@H]2CC[C@@H](C(c3ccccc3)c3ccccc3)OC2)c1 | 0.21 | 0.46 | 0.646 µM | 0.137 µM | 2.16 | 0.299 µM | – | –
7 | c1ccc(C(c2ccccc2)[C@@H]2CC[C@H](NCc3cccc4ccccc34)CO2)cc1 | 5.33 | 2.04 | 0.0888 µM | 0.473 µM | 0.38 | 0.232 µM | – | –
8 | c1ccc(C(c2ccccc2)[C@@H]2CC[C@H](NCc3cccnc3)CO2)cc1 | 0.95 | 0.41 | 0.152 µM | 0.145 µM | 0.43 | 0.353 µM | – | –
9 | O[C@@H]1C[C@@H](C(c2ccccc2)c2ccccc2)OC[C@H]1NCc1ccc2[nH]ccc2c1 (single isomer, unassigned) | – | – | – | 0.0852 µM | – | – | – | –
10 | COc1ccc(CN[C@H]2CC[C@@H](C(c3ccccc3)c3ccccc3)OC2)cc1 | – | – | – | 0.0159 µM | – | 0.0293 µM | – | –
11 | O[C@@H](CN[C@H]1CC[C@@H](C(c2ccccc2)c2ccccc2)OC1)c1ccccc1 | 0.15 | 0.9 | 0.936 µM | 0.145 µM | 5.78 | 0.162 µM | – | –
12 | Oc1cccc(CN[C@H]2CC[C@@H](C(c3ccccc3)c3ccccc3)OC2)c1 | 0.78 | 0.81 | 0.0401 µM | 0.0313 µM | 1.04 | 0.0385 µM | Active | –
13 | CN(C)CCCN1c2ccccc2CCc2ccccc21 | – | – | – | – | – | – | – | Active
14 | COc1cccc([C@@H](O)CN[C@H]2CC[C@@H](C(c3ccccc3)c3ccccc3)OC2)c1 | 0.11 | 0.29 | 1.09 µM | 0.125 µM | 2.55 | 0.429 µM | – | –
15 | c1ccc(C(c2ccccc2)[C@@H]2CC[C@H](NCc3cccs3)CO2)cc1 | 0.22 | 0.88 | 0.186 µM | 0.0414 µM | 3.94 | 0.0472 µM | – | –
16 | Oc1ccccc1CN[C@H]1CC[C@@H](C(c2ccccc2)c2ccccc2)OC1 | 0.45 | 1.25 | 0.44 µM | 0.2 µM | 2.75 | 0.16 µM | – | –
17 | c1ccc(C(c2ccccc2)[C@@H]2CC[C@H](NCc3ccc[nH]3)CO2)cc1 | 0.31 | 1.09 | 0.141 µM | 0.0432 µM | 3.56 | 0.0396 µM | – | –
18 | O[C@H](CN[C@H]1CC[C@@H](C(c2ccccc2)c2ccccc2)OC1)c1ccccc1 | 0.07 | 0.18 | 0.796 µM | 0.054 µM | 2.67 | 0.298 µM | – | –
19 | c1ccc(C(c2ccccc2)[C@@H]2CC[C@H](NCc3ccncc3)CO2)cc1 | 0.03 | 0.06 | 0.889 µM | 0.0283 µM | 1.92 | 0.462 µM | – | –

— ChEMBL document CHEMBL1772952 (J Med Chem, 2011)
